Assay results pooled from the literature.
Lines come from different studies, so protocols differ.
Target: G protein-coupled receptor kinase 3 (GRK3, Homo sapiens, UniProt P35626)
Sequence (P35626 1-688, as in one of the studies): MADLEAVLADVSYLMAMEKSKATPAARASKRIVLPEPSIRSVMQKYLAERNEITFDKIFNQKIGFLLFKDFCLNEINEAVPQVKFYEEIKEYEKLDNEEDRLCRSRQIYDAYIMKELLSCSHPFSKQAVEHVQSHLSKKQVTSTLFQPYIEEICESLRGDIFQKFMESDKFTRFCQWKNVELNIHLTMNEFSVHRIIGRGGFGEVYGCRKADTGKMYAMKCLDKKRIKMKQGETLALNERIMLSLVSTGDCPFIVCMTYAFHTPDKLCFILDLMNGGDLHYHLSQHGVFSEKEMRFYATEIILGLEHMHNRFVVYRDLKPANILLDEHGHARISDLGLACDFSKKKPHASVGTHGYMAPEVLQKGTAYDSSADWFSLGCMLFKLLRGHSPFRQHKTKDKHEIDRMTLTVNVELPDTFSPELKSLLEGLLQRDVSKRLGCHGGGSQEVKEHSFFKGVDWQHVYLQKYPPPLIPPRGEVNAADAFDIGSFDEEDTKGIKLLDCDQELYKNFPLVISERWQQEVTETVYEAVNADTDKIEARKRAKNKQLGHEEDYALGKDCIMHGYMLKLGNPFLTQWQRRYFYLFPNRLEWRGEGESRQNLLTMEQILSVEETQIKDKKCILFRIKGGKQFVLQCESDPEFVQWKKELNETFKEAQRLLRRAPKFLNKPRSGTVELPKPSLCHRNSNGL

| Compound | assay | setting | remaining binding [%] |
| --- | --- | --- | --- |
| COc1cnc(Nc2cccc(S(N)(=O)=O)c2)nc1N1CCN(c2ccccc2)CC1 | binding, competition with immobilised ligand | 1 µM | 72 |
| CN(C)c1nccc(-c2cnn3ncccc23)n1 | binding | 1 µM | 89 |
| CNC(=O)[C@@H]1CC[C@@H](n2c(-c3ccc4cnccc4c3)nc3ccc(C(=O)NCc4cccc(C(N)=O)c4)cc32)C1 | binding, competition with immobilised ligand | 1 µM | 68 |
| FC(F)(F)Oc1cccc(-c2cnc3ccc(-c4ccncc4)nn23)c1 | cell-free assay, competition with immobilised ligand | 5 µM | 99 |
| C[C@@H](c1cccc(C#N)c1)n1cc(Cl)cc(C(N)=O)c1=N | cell-free assay, competition with immobilised ligand | 1 µM | 81 |
| CN(CCCC(F)(F)F)c1nccc(-c2cnn3ncccc23)n1 | binding | 1 µM | 100 |
| NS(=O)(=O)c1cc(NC(=O)C2(c3ccccc3Cl)CC2)ccc1Oc1cccc(Cl)c1 | cell-free assay, competition with immobilised ligand | 1 µM | 100 |
| O=C(c1ccc(Nc2ncc(Cl)c(-c3cc4ccccc4s3)n2)cc1)N1CCC(N2CCCC2)CC1 | binding, competition with immobilised ligand | 1 µM | 63 |
| C[C@H]1CCN(c2nccc(-c3cnn4ncccc34)n2)C1 | binding | 1 µM | 33 |
| FC(F)(F)c1ccc2c(c1)nc(-c1cccnc1)n2C1CC1 | cell-free assay, competition with immobilised ligand | 1 µM | 76 |
| Cc1cnn2ncc(-c3ccnc(N(C)C)n3)c2c1 | binding | 1 µM | 67 |
| O=C(Nc1cnc(Oc2ccc(F)cc2)nc1)N1CCc2ncccc2[C@@H]1c1ccc(F)cc1 | cell-free assay, competition with immobilised ligand | 1 µM | 96 |
| N[C@H]1CCN(c2nccc(-c3cnn4ncccc34)n2)C1 | binding | 1 µM | 66 |
| O=C(NCCCN1CCOCC1)c1ccc(Nc2ncc(Cl)c(-c3ccc(Cl)s3)n2)cc1 | binding, competition with immobilised ligand | 1 µM | 51 |
| C[C@@H](c1ccc(-n2cnc3c(N)ncnc32)cc1)N1CCc2nn(C)c(Cc3ccccc3)c2C1=O | binding, competition with immobilised ligand | 0.1 µM | 87 |
| Nc1cnc(N2CCc3cc(S(=O)(=O)Nc4c(F)cc(Cl)cc4F)cc(N4CCCC4=O)c32)nc1 | cell-free assay, competition with immobilised ligand | 1 µM | 100 |
| O=C(NCCCN1CCOCC1)c1ccc(Nc2nccc(-c3cc4ccccc4s3)n2)cc1 | binding, competition with immobilised ligand | 1 µM | 88 |
| CN(c1nccc(-c2cnn3ncccc23)n1)C1CC1 | binding | 1 µM | 100 |
| O=C(NCC1CCOCC1)c1n[nH]cc1NC(=O)c1c(F)cccc1F | binding, competition with immobilised ligand | 1 µM | 44 |
| O=C(O)[C@@H]1[C@@H](Cn2nnc3ccccc3c2=O)CC[C@H]1C(=O)c1ccc(OCCC2CCOCC2)cc1 | cell-free assay, competition with immobilised ligand | 1 µM | 100 |
| C=CC(=O)N1CCC(C(=O)NCC(=O)N2CCN(c3nc(-c4cnc(N)nc4C(F)F)nc(N4CCOCC4)n3)CC2)CC1 | binding, competition with immobilised ligand | 1 µM | 100 |
